What was measured:
[1] = target: T1, recombinant human GST-PRMT4 (Homo sapiens, UniProt Q86X55); assay: In vitro methylation of histone 3 by recombinant GST-PRMT4; type: biochemical; details: read-out: PRMT4 IC50; recombinant human GST-PRMT4, histone 3 as substrate
T1 sequence (Q86X55 1-608): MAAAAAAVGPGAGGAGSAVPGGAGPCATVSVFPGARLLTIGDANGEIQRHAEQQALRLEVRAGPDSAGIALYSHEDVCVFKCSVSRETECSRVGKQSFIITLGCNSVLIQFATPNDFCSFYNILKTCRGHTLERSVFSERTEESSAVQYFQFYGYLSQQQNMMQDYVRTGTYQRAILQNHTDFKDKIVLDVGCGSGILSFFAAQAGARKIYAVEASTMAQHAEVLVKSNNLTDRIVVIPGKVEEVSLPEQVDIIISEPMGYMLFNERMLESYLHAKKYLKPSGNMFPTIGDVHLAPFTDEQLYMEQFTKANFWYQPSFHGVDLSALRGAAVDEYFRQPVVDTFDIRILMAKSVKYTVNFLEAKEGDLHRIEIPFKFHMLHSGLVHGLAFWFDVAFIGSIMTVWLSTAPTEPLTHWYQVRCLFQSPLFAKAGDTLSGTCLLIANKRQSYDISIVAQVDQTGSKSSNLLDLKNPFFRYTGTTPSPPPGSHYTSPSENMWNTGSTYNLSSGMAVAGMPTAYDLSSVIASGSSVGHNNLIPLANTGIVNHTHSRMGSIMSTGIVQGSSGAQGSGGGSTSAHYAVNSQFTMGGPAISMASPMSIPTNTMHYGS
In short: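 Recombinant human GST-PRMT4 methylated recombinant histone 3 in the presence of [3H]SAM and increasing concentrations of test compound. Methylation was quantified by densitometry, and IC50 was calculated by linear regression. Representative of at least three independent experiments.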

PRMT6 = PRMT6 (Homo sapiens, UniProt Q96LA8); assay: In vitro methylation of GST-GAR by recombinant GST-PRMT6; type: biochemical; details: 30μM compound, GST-GAR substrate
In short: (§1)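 Recombinant GST-PRMT6 or GST-PRMT8 was concentrated on a micron 10 filter and reacted with GST-GAR substrate and [3H]SAM plus 30μM test compound. Reactions were quantified by densitometry. Representative of at least three independent experiments.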

PRMT8 = PRMT8 (Homo sapiens, UniProt Q9NR22); assay: In vitro methylation of GST-GAR by recombinant GST-PRMT8; type: biochemical; details: 30μM compound, GST-GAR substrate
In short: as §1

PRMT5 = PRMT5 (Homo sapiens, UniProt O14744); type: biochemical; details: PRMT5 immunoprecipitated from 293T cells, MBP as substrate
In short: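 PRMT5, or an isotype-control IP, was immunoprecipitated from 293 cell extracts and used in in vitro methylation reactions with MBP substrate at the indicated test compound concentrations. Reaction inputs were checked by immunoblotting with PRMT5 antisera. Representative of at least three independent experiments.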

PRMT1 [2] = assay: HA-PRMT1/FLAG-PRMT1 coimmunoprecipitation; details: 100μM during coimmunoprecipitation
In short: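 HA-PRMT1 and FLAG-PRMT1 were expressed in separately transfected 293T cells. Equal volumes of the two lysates were mixed and incubated with DMSO or test compound (100μM) during the anti-HA agarose immunoprecipitation. Blots were probed with anti-FLAG. As a specificity control, IPs from vector-only cells were incubated with FLAG-NIP45 lysates.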

Th1 cells = assay: Th1 cell IFNγ production by ELISA; type: cell-based, mice; details: 100μM
In short: (§2)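 Balb/c T helper cells isolated by magnetic beads, cultured in RPMI with plate-bound anti-CD3 1μg/mL, anti-CD28 2μg/mL and IL-2. Th1 skewed with rIL-12 5ng/mL and anti-IL-4 10 μg/mL (IFNγ line); Th2 with rIL-4 10 ng/mL and anti-IFNγ 10 μg/mL (IL-4 line). Day-7 cells at 1 × 10^6 cells/mL restimulated with plate-bound anti-CD3 (1μg/mL) for 24 h with compound or DMSO. Supernatant cytokine measured by ELISA; at least three experiments.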

Th2 cells = assay: Th2 cell IL-4 production by ELISA; type: cell-based, mice; details: 100μM
In short: as §2

[3] = tested on: IL-4 promoter (−760 to +68) in Jurkat cells; assay: IL-4 promoter luciferase reporter in Jurkat cells; type: cell-based, human; details: 18hrs pretreatment then 6hr PMA/Ionomycin, 100μM (Adox 20μM)
In short: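 Jurkat cells in RPMI, electroporated (280V, 975μF) with IL-4 promoter luciferase reporter (3μg) plus thymidine kinase-driven Renilla luciferase (10ng) as internal control. Compounds in DMSO, vehicle control DMSO; 18 h pretreatment, then 6 h stimulation with 50 ng/mL PMA plus ionomycin. Dual luciferase read-out, firefly normalised to Renilla. At least three independent experiments.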

PRMT1/NIP45 interaction = assay: HA-PRMT1/FLAG-NIP45 coimmunoprecipitation in 293T cells; type: cell-based; details: 293T cells transfected with HA-PRMT1 and FLAG-NIP45; 100μM (Adox 20μM)
In short: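 293T cells were co-transfected (Fugene HD) with HA-PRMT1 and FLAG-NIP45 vectors, then treated with DMSO, test compound (100μM) or Adox (20μM). Lysates in 100 mM NaCl, 50 mM TRIS pH 7.5, 0.1% TX-100 buffer were immunoprecipitated with anti-HA agarose and blotted for FLAG, then reprobed for HA. FLAG/HA association was quantified versus DMSO; three experiments.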

recombinant hPRMT1 = details: read-out: PRMT1 IC50; reported value using recombinant hPRMT1 and GST-Npl3 as substrate; cited from earlier work
[4] = tested on: H3R17 methylation in 293T cells; assay: Cellular H3R17 methylation immunoblot in 293T cells; type: cell-based; details: 293T cells over treatment period (data not shown)
In short: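 293T cells grown in DMEM were treated for 24 hrs with DMSO vehicle, test compound (100μM or 300μM) or Adox (20μM). Histone extracts were immunoblotted with anti-histone 3 dimethylarginine 17 antibody. Methylation was quantified relative to vehicle-treated samples. Toxicity was followed over the treatment period. Three independent experiments.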

[5] = Viability of T helper cells; type: cell-based; details: Balb/c, mouse, primary T helper cells
T helper cells [6] = assay: Viability of T helper cells; type: cell-based; details: T helper cells, 100 μM
T helper cells [7] = assay: T helper cell proliferation; type: cell-based, mice; details: anti-CD3 stimulated T helper cells, MTS assay
PRMT1 [8] = target: PRMT1 (Rattus norvegicus, UniProt Q63009); assay: UV crosslinking of [3H]SAM to GST-PRMT1; type: binding; details: 100μM inhibitor, 20μM [3H]SAM
PRMT1 (Rattus norvegicus, UniProt Q63009), sequence (Q63009 whole entry): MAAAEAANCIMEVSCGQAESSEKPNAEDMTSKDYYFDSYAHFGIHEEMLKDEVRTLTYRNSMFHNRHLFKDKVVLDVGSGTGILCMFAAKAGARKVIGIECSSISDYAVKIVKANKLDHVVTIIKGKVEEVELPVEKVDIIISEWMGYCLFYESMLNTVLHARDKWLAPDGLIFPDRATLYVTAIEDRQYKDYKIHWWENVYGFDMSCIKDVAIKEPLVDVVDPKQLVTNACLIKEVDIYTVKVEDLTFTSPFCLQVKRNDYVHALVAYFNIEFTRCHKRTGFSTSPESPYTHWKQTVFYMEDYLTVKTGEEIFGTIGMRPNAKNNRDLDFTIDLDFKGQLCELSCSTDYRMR

PRMT5, sequence (O14744 whole entry): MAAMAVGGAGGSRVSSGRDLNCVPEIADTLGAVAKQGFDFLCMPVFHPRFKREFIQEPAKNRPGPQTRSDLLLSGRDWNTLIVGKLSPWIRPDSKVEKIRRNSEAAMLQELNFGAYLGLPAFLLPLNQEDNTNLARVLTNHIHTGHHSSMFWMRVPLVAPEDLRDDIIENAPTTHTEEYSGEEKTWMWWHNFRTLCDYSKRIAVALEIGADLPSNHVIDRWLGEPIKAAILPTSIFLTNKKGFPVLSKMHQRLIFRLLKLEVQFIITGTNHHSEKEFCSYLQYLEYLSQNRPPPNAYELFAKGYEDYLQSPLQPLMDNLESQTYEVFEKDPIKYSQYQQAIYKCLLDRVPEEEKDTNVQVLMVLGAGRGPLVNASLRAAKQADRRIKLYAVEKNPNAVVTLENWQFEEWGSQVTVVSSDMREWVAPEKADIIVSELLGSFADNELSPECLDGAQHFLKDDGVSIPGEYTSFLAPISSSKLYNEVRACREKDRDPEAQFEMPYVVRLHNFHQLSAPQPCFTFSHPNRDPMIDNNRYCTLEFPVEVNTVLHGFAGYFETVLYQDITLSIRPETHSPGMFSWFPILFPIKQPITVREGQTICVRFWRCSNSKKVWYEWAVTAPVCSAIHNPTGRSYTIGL
PRMT5, sequence (Q9BQA1 whole entry partner): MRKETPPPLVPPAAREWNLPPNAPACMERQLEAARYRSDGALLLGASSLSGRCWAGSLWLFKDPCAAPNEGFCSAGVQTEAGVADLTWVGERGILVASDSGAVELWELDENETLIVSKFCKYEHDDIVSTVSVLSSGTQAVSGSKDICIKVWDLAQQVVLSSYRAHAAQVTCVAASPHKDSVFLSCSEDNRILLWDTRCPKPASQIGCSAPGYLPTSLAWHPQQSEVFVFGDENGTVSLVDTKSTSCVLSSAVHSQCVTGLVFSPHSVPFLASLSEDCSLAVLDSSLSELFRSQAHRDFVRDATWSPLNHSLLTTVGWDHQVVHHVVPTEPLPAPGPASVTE
PRMT8, sequence (Q9NR22 whole entry, species assumed): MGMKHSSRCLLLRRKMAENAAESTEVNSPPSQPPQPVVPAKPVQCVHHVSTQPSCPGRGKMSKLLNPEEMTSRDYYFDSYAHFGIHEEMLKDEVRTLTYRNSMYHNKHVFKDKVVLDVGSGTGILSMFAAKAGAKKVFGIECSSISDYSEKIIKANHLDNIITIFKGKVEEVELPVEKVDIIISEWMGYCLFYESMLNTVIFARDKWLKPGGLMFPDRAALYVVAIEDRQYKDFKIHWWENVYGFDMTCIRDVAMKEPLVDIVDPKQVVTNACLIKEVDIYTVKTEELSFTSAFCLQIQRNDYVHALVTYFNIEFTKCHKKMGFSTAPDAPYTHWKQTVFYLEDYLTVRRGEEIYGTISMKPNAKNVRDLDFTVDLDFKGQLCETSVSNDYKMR
PRMT6, sequence (Q96LA8 whole entry, species assumed): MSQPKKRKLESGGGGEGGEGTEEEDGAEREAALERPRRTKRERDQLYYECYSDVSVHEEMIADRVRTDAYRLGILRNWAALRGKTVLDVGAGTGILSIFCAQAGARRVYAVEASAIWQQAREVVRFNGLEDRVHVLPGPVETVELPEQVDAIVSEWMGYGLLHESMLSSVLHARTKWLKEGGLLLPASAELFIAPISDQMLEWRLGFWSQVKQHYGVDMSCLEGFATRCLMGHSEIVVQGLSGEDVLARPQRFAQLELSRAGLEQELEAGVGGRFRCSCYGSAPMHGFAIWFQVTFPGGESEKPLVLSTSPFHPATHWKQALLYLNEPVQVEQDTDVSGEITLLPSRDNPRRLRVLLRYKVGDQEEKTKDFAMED

O=C(Nc1ccc2c(O)cc(S(=O)(=O)O)cc2c1)Nc1ccc2c(O)cc(S(=O)(=O)O)cc2c1 [AMI-1]
IC50 [1]: 170 ± 10.7 µM | inhibition of GST-GAR methylation by PRMT6 (PRMT6): less effective | inhibition of GST-GAR methylation by PRMT8 (PRMT8): less effective | inhibition of PRMT5 activity (PRMT5): ineffective | effect on HA-PRMT1/FLAG-PRMT1 interaction (oligomerization) (PRMT1 [2]): did not interfere with the interaction | reduction of Th1 IFNγ production (Th1 cells; anti-CD3 stimulated Th1 cells, ELISA): less than 40% | reduction of Th2 IL-4 levels (Th2 cells; anti-CD3 stimulated Th2 cells, ELISA): less than 40% | effect on IL-4 promoter reporter activity [3]: decreased promoter activity | effect on PRMT1/NIP45 association (PRMT1/NIP45 interaction): interfered with the NIP45 and PRMT1 interaction | IC50 (recombinant hPRMT1): 8.8 µM

Nc1ncnc2c1ncn2C(C=O)OC(C=O)CO (centres unmarked) [Adox, adenosine dialdehyde]
cellular toxicity [4]: no cellular toxicity | effect on IL-4 promoter reporter activity [3]: greatly diminished | effect on PRMT1/NIP45 association (PRMT1/NIP45 interaction): reduced the association

CSC[C@H]1O[C@@H](n2cnc3c(N)ncnc32)[C@H](O)[C@@H]1O [MTA, methylthioadenosine]
effect on IFNγ production (Th1 cells; Th1 cells): diminished | effect on IL-4 production (Th2 cells; Th2 cells): diminished | viability at 100 µM [5]: 90.9% | % apoptotic (T helper cells [6]): 4.9% | % necrotic (T helper cells [6]): 4.2% | effect on T helper cell proliferation (T helper cells [7]): inhibited T cell proliferation

Nc1ncnc2c1ncn2[C@@H]1O[C@H](C[C@@H](N)CC[C@H](N)C(=O)O)[C@@H](O)[C@H]1O [sinefungin]
competition for SAM binding to PRMT1 (PRMT1 [8]): competitive with SAM for binding

From publication PMC2903848 (The FEBS journal, 2010)
